Measurements as given in ChEMBL document CHEMBL1275307, “Design, synthesis and biological evaluation of 1,3,4-oxadiazole derivatives” (2010).

How the values were obtained:
Assay type in all cases: functional
Escherichia coli = assay: Antimicrobial activity against Escherichia coli MTCC 443 after 24 hrs by disk diffusion method
Summary of the method: (§1)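 Paper discs (6.25 mm diameter; Whatman no.1, dry-heat sterilized 140 °C, 1 h) soaked in test compound at a known concentration, placed on nutrient agar seeded with organism; solvent and growth controls plus ciprofloxacin standard included. Plates inverted, incubated 24 h at 37 °C; inhibition zone diameters measured and compared with controls.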

Staphylococcus aureus = assay: Antimicrobial activity against Staphylococcus aureus ATCC 25923 after 24 hrs by disk diffusion method; summary of the method: as §1
[1] = test system: Staphylococcus epidermidis; assay: Antimicrobial activity against Staphylococcus epidermidis ATCC 12228 after 24 hrs by disk diffusion method; summary of the method: as §1

| SMILES | inhibition zone (IZ) (Escherichia coli) [mm] | inhibition zone (IZ) (Staphylococcus aureus) [mm] | inhibition zone (IZ) [1] [mm] |
| --- | --- | --- | --- |
| Oc1ccccc1-c1nnc(S)o1 | 18 | 24 | 22 |
| Oc1ccccc1-c1nnc(Cc2ccc3ccccc3c2)o1 | 21 | 23 | 25 |
| Cc1ccc(-c2nnc(-c3ccccc3O)o2)cc1 | 19 | 20 | 22 |
| S=c1[nH]nc(-c2ccccc2)o1 | 20 | 22 | 18 |
| Cc1ccc(-c2nnc(S)o2)cc1 | 19 | 20 | 16 |
| Sc1nnc(-c2cccnc2)o1 | 21 | 25 | 26 |
| Oc1ccccc1-c1nnc(-c2ccccc2)o1 | 19 | 21 | 18 |
| O=C(O)c1cn(C2CC2)c2cc(N3CCNCC3)c(F)cc2c1=O [CIPROFLOXACIN] |  | 29 | 30 |
| c1ccc(-c2nnc(-c3cccnc3)o2)cc1 | 24 | 24 | 25 |
| CC(=O)Oc1ccccc1-c1nnc(S)o1 | 25 | 24 | 26 |
| Cc1ccccc1-c1nnc(-c2ccccc2O)o1 | 23 | 23 | 24 |
